Values after ≈ are worked out from the molar mass of the structure shown. Counter-ions that a name gives are not always drawn. Each block holds one molecule with its values, some of them ahead of it.
Tests used:
SaFtsZ [1] = molecular target: T1, SaFtsZ (Staphylococcus aureus, UniProt P0A031); experiment: FtsZ polymerization assay; format: biochemical; conditions: for Impact on SaFtsZ polymerization (A340) / Stability of compound-induced SaFtsZ polymers to added GDP: compound 40 μg/mL, 1 mM GTP; for Impact on SaFtsZ polymerization (A340): 10 μM SaFtsZ, 25 °C; for Stability of compound-induced SaFtsZ polymers to added GDP: 1 mM GDP added
T1 sequence (P0A031 1-390): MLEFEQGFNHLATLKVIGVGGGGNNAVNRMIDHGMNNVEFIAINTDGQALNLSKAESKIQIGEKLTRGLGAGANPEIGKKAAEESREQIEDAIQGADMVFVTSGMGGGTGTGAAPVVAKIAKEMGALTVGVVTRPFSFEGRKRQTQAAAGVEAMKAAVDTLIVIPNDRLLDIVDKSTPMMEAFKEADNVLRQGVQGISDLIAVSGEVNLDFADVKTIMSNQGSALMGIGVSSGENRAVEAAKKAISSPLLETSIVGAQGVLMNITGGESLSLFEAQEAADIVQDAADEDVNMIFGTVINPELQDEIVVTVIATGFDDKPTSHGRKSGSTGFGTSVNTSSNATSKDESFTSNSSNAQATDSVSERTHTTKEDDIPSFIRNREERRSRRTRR

[2] = molecular target: microtubule-associated protein (MAP)-rich porcine β-tubulin (Sus scrofa, UniProt P02554); experiment: Tubulin polymerization assay; format: biochemical; conditions: tubulin 2 mg/mL
Outline: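 MAP-rich porcine tubulin (70% tubulin, 30% MAPs) at 2 mg/mL with 1 mM GTP in 80 mM PIPES NaOH (pH 7.0), 2 mM MgCl2, 1 mM EGTA. Test compound 40 μg/mL, paclitaxel 25 μg/mL or nocodazole 10 μg/mL as comparators, or DMSO vehicle. Turbidity (A340) read continuously at 37 °C over 60 min.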

HEK293 cells = experiment: MTT cytotoxicity assay, HEK293; format: cell-based, human; conditions: 10 μM, MTT
Outline: (§1)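 MTT tetrazolium assay in 96-well plates. Cells were grown […] at 37 °C in 5% CO2 and passaged in DMEM. Each well was seeded with 1500 cells, and triplicate wells were exposed continuously to varying concentrations of test compound for four days. MTT was read at the end of day 4, and IC50 was determined.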

S. aureus 8325-4 (MSSA) = experiment: MIC assay, CLSI broth microdilution, MSSA; format: cell-based; conditions: Staphylococcus aureus, 24 h, read-out: MIC S. aureus 8325-4 (MSSA), lowest concentration at which growth is ≥90% inhibited, CAMH broth, 37 °C
SaFtsZ [3] = molecular target: T1, SaFtsZ; experiment: FtsZ GTPase assay; format: biochemical; conditions: for Concentration dependence of the impact on SaFtsZ GTPase activity: 10 μM SaFtsZ, Fig. 4
[4] = MTT cytotoxicity assay, HEK293; format: cell-based, human; conditions: human, HEK293 cells
Outline: as §1

[5] = MTT cytotoxicity assay, MDCK; format: cell-based, canine; conditions: dog, MDCK cells
Outline: as §1

Sequence of microtubule-associated protein (MAP)-rich porcine β-tubulin (P02554 whole entry): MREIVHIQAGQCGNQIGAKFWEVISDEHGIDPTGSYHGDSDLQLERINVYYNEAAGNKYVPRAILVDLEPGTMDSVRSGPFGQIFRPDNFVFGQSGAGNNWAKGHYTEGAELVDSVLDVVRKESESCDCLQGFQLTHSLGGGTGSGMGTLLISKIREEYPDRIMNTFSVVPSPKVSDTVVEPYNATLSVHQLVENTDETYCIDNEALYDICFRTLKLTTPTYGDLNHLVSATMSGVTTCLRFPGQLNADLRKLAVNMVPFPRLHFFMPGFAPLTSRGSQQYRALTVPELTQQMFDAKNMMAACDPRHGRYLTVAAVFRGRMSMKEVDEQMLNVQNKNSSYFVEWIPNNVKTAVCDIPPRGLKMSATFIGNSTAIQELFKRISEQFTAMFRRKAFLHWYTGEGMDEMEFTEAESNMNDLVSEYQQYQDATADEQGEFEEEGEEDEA
Sequence of microtubule-associated protein (MAP)-rich porcine β-tubulin (P02550 whole entry partner): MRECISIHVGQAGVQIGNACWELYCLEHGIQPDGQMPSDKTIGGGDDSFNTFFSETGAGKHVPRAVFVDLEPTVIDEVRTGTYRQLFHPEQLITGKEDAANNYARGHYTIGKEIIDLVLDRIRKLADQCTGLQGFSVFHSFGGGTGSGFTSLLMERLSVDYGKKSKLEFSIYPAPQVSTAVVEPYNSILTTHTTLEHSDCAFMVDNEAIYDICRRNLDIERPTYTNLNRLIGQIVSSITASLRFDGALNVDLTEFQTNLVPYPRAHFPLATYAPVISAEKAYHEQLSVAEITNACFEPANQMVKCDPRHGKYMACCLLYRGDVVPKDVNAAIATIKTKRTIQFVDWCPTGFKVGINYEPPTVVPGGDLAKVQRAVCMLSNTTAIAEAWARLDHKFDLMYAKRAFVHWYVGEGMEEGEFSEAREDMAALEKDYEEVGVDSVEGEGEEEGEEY

Impact on SaFtsZ polymerization (A340) (SaFtsZ [1]): stimulate SaFtsZ polymerization
Compound: COc1cc2cc(-c3cccc(-c4ccc(-c5ccccc5)cc4)c3)[n+](C)c(C)c2cc1OC.[I-] [Compound 5b, 3-([1,1′:4′,1″-Terphenyl]-3-yl)-6,7-dimethoxy-1,2-dimethy lisoquinolin-2-ium iodide]

Compound: CC(=O)O[C@H]1C(=O)[C@@]2(C)[C@H]([C@H](OC(=O)c3ccccc3)[C@]3(O)C[C@H](OC(=O)[C@H](O)[C@@H](NC(=O)c4ccccc4)c4ccccc4)C(C)=C1C3(C)C)[C@]1(OC(C)=O)CO[C@@H]1C[C@@H]2O [paclitaxel, reference compound]
Impact on polymerization of porcine β-tubulin (A340) ([2]; 25 μg/mL, positive control): produce their expected impacts on tubulin polymerization dynamics

Impact on SaFtsZ polymerization (A340) (SaFtsZ [1]): stimulate SaFtsZ polymerization
Compound: COc1cc2cc(-c3cccc(-c4ccc(C(C)(C)C)cc4)c3)[n+](C)c(C)c2cc1OC.[I-] [Compound 7b, 3-(4′-(t-Butyl)-[1,1′-biphenyl]-3-yl)-6,7-dimethoxy-1,2-dimethylisoquinolin-2-ium iodide]
Impact on polymerization of porcine β-tubulin (A340) ([2]; compound 40 μg/mL, 37 °C): neither 7b nor 19a exert a significant impact
Stability of compound-induced SaFtsZ polymers to added GDP (SaFtsZ [1]): stable to the depolymerizing effects of GDP

Compound: COc1cc2cc(-c3cccc(C(C)(C)C)c3)nc(CN)c2cc1OC [Compound 16a, (3-(3-(t-Butyl)phenyl)-6,7-dimethoxyisoquinolin-1-yl)methanamine]
Human cell toxicity at the highest concentration tested (HEK293 cells): no significant human cell toxicity

Compound: COc1cc2cc(-c3cccc(-c4ccc(C(C)(C)C)cc4)c3)nc(CN=C(N)N)c2cc1OC [Compound 21a, 2-((3-(4′-(t-Butyl)-[1,1′-biphenyl]-3-yl)-6,7-dimethoxyisoquinolin-1-yl)methyl)guanidine trifluoroacetate]
MIC (S. aureus 8325-4 (MSSA)): 2 to 4 µg/mL

Compound: COc1cc2cc(-c3cccc(C(C)(C)C)c3)nc(C)c2cc1OC [Compound 4a, 3-(3-(t-Butyl)phenyl)-6,7-dimethoxy-1-methylisoquino line]
Impact on SaFtsZ polymerization (A340) (SaFtsZ [1]): did not significantly impact SaFtsZ polymerization

Compound: COc1ccc2cc3[n+](cc2c1OC)CCc1cc2c(cc1-3)OCO2 [Berberine, berberine, reference compound]
Impact on SaFtsZ polymerization (A340) (SaFtsZ [1]): did not significantly impact SaFtsZ polymerization

Compound: COC(=O)Nc1nc2cc(C(=O)c3cccs3)ccc2[nH]1 [nocodazole, reference compound]
Impact on polymerization of porcine β-tubulin (A340) ([2]; 10 μg/mL, positive control): produce their expected impacts on tubulin polymerization dynamics

Impact on SaFtsZ polymerization (A340) (SaFtsZ [1]): stimulate SaFtsZ polymerization
Compound: COc1cc2cc(-c3cccc(-c4ccccc4)c3)nc(CCN=C(N)N)c2cc1OC [Compound 15a, 2-(2-(3-([1,1′-Biphenyl]-3-yl)-6,7-dimethoxyisoquinolin-1-yl)ethyl)guanidine]
Concentration dependence of the impact on SaFtsZ GTPase activity (SaFtsZ [3]): stimulate GTPase activity at lower concentrations, followed by inhibition at higher concentrations
Human cell toxicity at the highest concentration tested (HEK293 cells): no significant human cell toxicity

Compound: COc1cc2cc(-c3cccc(-c4ccccc4)c3)nc(CN=C(N)N)c2cc1OC [Compound 13a, 2-((3-([1,1′-biphenyl]-3-yl)-6,7-dimethoxyisoquinolin-1-yl)methyl)guanidine trifluo roacetate]
Human cell toxicity at the highest concentration tested (HEK293 cells): no significant human cell toxicity

Compound: COc1cc2cc(-c3cccc(-c4ccccc4)c3)nc(N=C(N)N)c2cc1OC [Compound 10a, 2-(3-([1,1′-biphenyl]-3-yl)-6,7-dimethoxyisoquinolin-1-yl)guanidine]
IC50 at 4 days [4]: 2200 to 3500 nM
IC50 at 4 days [5]: 2200 to 3500 nM

Impact on SaFtsZ polymerization (A340) (SaFtsZ [1]): stimulate SaFtsZ polymerization
Compound: COc1cc2cc(-c3cccc(C(C)(C)C)c3)nc(C/N=C(/C)N)c2cc1OC [Compound 18a, N′-((3-(3-(t-butyl)phenyl)-6,7-dimethoxyisoquinolin-1-yl)methyl)acetimidamide]
Concentration dependence of the impact on SaFtsZ GTPase activity (SaFtsZ [3]): stimulate GTPase activity at lower concentrations, followed by inhibition at higher concentrations

Impact on SaFtsZ polymerization (A340) (SaFtsZ [1]): stimulate SaFtsZ polymerization
Compound: NC(=O)c1c(F)ccc(OCc2nc3cc(Cl)cnc3s2)c1F [PC190723, reference compound]

Impact on SaFtsZ polymerization (A340) (SaFtsZ [1]): stimulate SaFtsZ polymerization
MIC (S. aureus 8325-4 (MSSA)): 2 to 4 µg/mL (≈ 4.92 to 9.84 µM)
Compound: COc1cc2cc(-c3cccc(C(C)(C)C)c3)nc(CCN=C(N)N)c2cc1OC [Compound 20a, 2-(2-(3-(3-(t-Butyl)phenyl)-6,7-dimethoxyisoquinolin-1-yl)ethyl)guanidine]
Concentration dependence of the enhancement of SaFtsZ polymerization (SaFtsZ [1]; 20, 30 and 40 μg/mL): enhances SaFtsZ polymerization increases with increasing compound concentration
Stability of compound-induced SaFtsZ polymers to added GDP (SaFtsZ [1]): stable to the depolymerizing effects of GDP

Compound: CN[C@H](CC(C)C)C(=O)N[C@H]1C(=O)N[C@@H](CC(N)=O)C(=O)N[C@H]2C(=O)N[C@H]3C(=O)N[C@H](C(=O)N[C@H](C(=O)O)c4cc(O)cc(O)c4-c4cc3ccc4O)[C@H](O)c3ccc(c(Cl)c3)Oc3cc2cc(c3O[C@@H]2O[C@H](CO)[C@@H](O)[C@H](O)[C@H]2O[C@H]2C[C@](C)(N)[C@H](O)[C@H](C)O2)Oc2ccc(cc2Cl)[C@H]1O [Vancomycin, reference compound]
Impact on SaFtsZ polymerization (A340) (SaFtsZ [1]): no impact on the polymerization of SaFtsZ
Percent GTPase activity (SaFtsZ [3]; 40 μg/mL, percentage of activity with vehicle (DMSO) alone, mean of two ± SD): no significant impact

Compound: COc1cc2cc(-c3cccc(-c4ccc(C(C)(C)C)cc4)c3)nc(C)c2cc1OC [Compound 7a, 3-(4′-(t-Butyl)-[1,1′-biphenyl]-3-yl)-6,7-dimethoxy-1-methylisoquinoline]
Impact on SaFtsZ polymerization (A340) (SaFtsZ [1]): did not significantly impact SaFtsZ polymerization

Impact on SaFtsZ polymerization (A340) (SaFtsZ [1]): stimulate SaFtsZ polymerization
Compound: COc1cc2cc(-c3cccc(C(C)(C)C)c3)nc(CN=C(N)N)c2cc1OC [Compound 19a, 2-((3-(3-(t-Butyl)phenyl)-6,7-dimethoxyisoquinolin-1-yl)methyl)guanidine]
Impact on polymerization of porcine β-tubulin (A340) ([2]; compound 40 μg/mL, 37 °C): neither 7b nor 19a exert a significant impact

Impact on SaFtsZ polymerization (A340) (SaFtsZ [1]): stimulate SaFtsZ polymerization
Compound: COc1cc2cc(-c3cccc(C(C)(C)C)c3)nc(CCN)c2cc1OC [Compound 17a, 2-(3-(3-(t-Butyl)phenyl)-6,7-dimethoxyisoquinolin-1-yl)ethanamine]
Stability of compound-induced SaFtsZ polymers to added GDP (SaFtsZ [1]): stable to the depolymerizing effects of GDP
IC50 at 4 days [4]: 2200 to 3500 nM
IC50 at 4 days [5]: 2200 to 3500 nM

Reference: paper PMC3947851 (Bioorganic & medicinal chemistry, 2012)
